# Activity calls are given as the source filed them. The calls are words filed in the database; no cut-off is given here.
# Columns and labels:
# [1] = test system: Mus musculus; test: Protection against PTZ-induced convulsions in ip dosed mouse after 0.5 hrs by scPTZ assay; format: functional
# How it was run: (§1)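 Mice received test drug, positive control or vehicle (DMSO) intraperitoneally 30 min before a subcutaneous PTZ injection at 80 mg/kg. The end-point was clonic seizure lasting more than 5 s. Tested up to 300 mg/kg. Run in triplicate (n = 3). ED50 in mg/kg was found by non-linear regression, as mean with 95% confidence intervals.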
# [2] = test system: Mus musculus; test: Protection against electroshock-induced convulsions in mouse at 300 mg/kg, ip after 0.5 hrs by MES assay; format: functional, organism-based; parameters: dose 300 mg/kg
# How it was run: (§2)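 Mice were dosed intraperitoneally with test drug, positive control or vehicle (DMSO) 30 min before electroshock at 50 mA for 0.2 s. The end-point was the hind limb tonic extensor component. Doses up to 300 mg/kg. Done in triplicate (n = 3). ED50 in mg/kg was derived by non-linear regression and given as mean with 95% confidence intervals.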
# [3] = test system: Mus musculus; test: Protection against PTZ-induced convulsions in mouse up to 300 mg/kg, ip after 0.5 hrs by scPTZ assay; format: functional, organism-based; parameters: dose 300 mg/kg; how it was run: as §1
# [4] = test system: Mus musculus; test: Protection against electroshock-induced convulsions in mouse up to 300 mg/kg, ip after 0.5 hrs by MES assay; format: functional, organism-based; parameters: dose 300 mg/kg; how it was run: as §2
# [5] = test system: Mus musculus; test: Protection against electroshock-induced convulsions in ip dosed mouse after 0.5 hrs by MES assay; format: functional; how it was run: as §2
# [6] = test system: Mus musculus; test: Protection against PTZ-induced convulsions in mouse at 300 mg/kg, ip after 0.5 hrs by scPTZ assay; format: functional, organism-based; parameters: dose 300 mg/kg; how it was run: as §1
Structure (SMILES),ED50 [1] [mg/kg],Activity [4],ED50 [5] [mg/kg],other results
CCN1C(=O)N(c2ccc(OC)cc2)C(=O)C12OC(=O)c1ccccc12 (stereo not given),82.5,,,Activity [2]: Active
O=C1OC2(C(=O)N(C3CCCCC3)C(=O)N2C2CCCCC2)c2ccccc21 (stereo not given),,inactive,,Activity [3]: inactive
CCN1C(=O)N(c2ccccc2)C(=O)C12OC(=O)c1ccccc12 (stereo not given),54.8,,81,
CCC1(c2ccccc2)C(=O)NC(=O)NC1=O [PHENOBARBITAL],20,inactive,,
CCN1C(=O)N(c2ccc([N+](=O)[O-])cc2)C(=O)C12OC(=O)c1ccccc12 (stereo not given),41.8,inactive,,
CN1C(=O)N(c2ccccc2)C(=O)C12OC(=O)c1ccccc12 (stereo not given),96.8,,,Activity [2]: Active
CCCCN1C(=O)N(CCCC)C2(OC(=O)c3ccccc32)C1=O (stereo not given),> 100,,,Activity [2]: Active
CC(C)N1C(=O)N(C(C)C)C2(OC(=O)c3ccccc32)C1=O (stereo not given),,inactive,,Activity [6]: Active
CCCN1C(=O)N(CCC)C2(OC(=O)c3ccccc32)C1=O (stereo not given),78.5,,> 100,
CN1C(=O)N(c2ccc(C(F)(F)F)cc2)C(=O)C12OC(=O)c1ccccc12 (stereo not given),> 100,,> 100,
O=C1NC(=O)C(c2ccccc2)(c2ccccc2)N1 [PHENYTOIN],,,8.1,Activity [3]: inactive
CCN1C(=O)N(c2ccc(F)cc2)C(=O)C12OC(=O)c1ccccc12 (stereo not given),85.8,,> 100,
CN1C(=O)N(c2ccc(F)cc2)C(=O)C12OC(=O)c1ccccc12 (stereo not given),87.1,,> 100,
CN1C(=S)N(c2ccccc2)C(=O)C12OC(=O)c1ccccc12 (stereo not given),,inactive,,Activity [6]: Active
CCN1C(=O)N(C)C(=O)C12OC(=O)c1ccccc12 (stereo not given),,inactive,,Activity [6]: Active

# Reference: ChEMBL document CHEMBL1148686, “Synthesis and anticonvulsant activity of new N-1',N-3'-disubstituted-2'H,3H,5'H-spiro-(2-benzofuran-1,4'-imidazolidine)-2',3,5'-triones” (2006)
